What follows are compounds tested against T1, NAD-dependent protein deacetylase sirtuin-2 (Homo sapiens, UniProt Q8IXJ6) (assay: Inhibition of recombinant GST-tagged SIRT2 at 200 uM after 1 hr by Fluor de Lys-based fluorescence assay).
T1 sequence (Q8IXJ6 whole entry): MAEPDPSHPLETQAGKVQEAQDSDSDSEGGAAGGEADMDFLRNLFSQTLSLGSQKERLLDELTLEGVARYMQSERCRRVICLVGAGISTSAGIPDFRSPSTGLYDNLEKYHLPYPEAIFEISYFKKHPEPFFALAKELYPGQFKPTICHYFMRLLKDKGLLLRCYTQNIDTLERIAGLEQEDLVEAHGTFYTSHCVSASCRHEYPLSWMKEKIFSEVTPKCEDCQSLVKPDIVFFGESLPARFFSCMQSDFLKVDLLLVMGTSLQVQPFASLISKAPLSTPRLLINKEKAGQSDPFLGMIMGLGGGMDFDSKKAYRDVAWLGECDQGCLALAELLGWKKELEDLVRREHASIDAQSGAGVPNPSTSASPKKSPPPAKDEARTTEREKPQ
Method in brief: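 Single-point Fluor de Lys test at 200 μM: GST-SIRT1 (40 μM KI177 substrate) or GST-SIRT2 (138 μM KI179 substrate), 500 μM NAD+, BSA-supplemented buffer, 5 min rt preincubation, enzyme-started 1 h at 37 °C. Developer with 2 mM nicotinamide 45 min 37 °C; fluorescence ex 355/em 460 nm. Percent inhibition ± standard deviation.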

Q: For `CC(=S)NCCCC[C@H](NC(=O)[C@H](N)Cc1ccccc1)C(=O)N[C@@H](C)C(=O)O`, which Inhibition is on record?
A: 22.4%

Q: Which Inhibition does the source give for `CC(=S)NCCCC[C@H](NC(=O)OCc1ccccc1)C(=O)NC1CCCCC1` here?
A: 57.2%

Q: How did the Inhibition turn out when `CC(=S)NCCCC[C@H](N)C(=O)N[C@@H](C)C(=O)O` was run?
A: 2%
